Published values of several laboratories.
Compare with care: the assays were run in different laboratories.
Cell line: MDA-MB-231
Effect on: cell growth or viability

With `C=CC(=O)c1cccnc1Nc1cc(C(F)(F)F)ccc1OC` the GI50 was 10.5 µM (SRB; 48 h).
`O=C(CCc1ccccc1)Nc1cc(-c2ccnc(N3CCC(O)CC3)c2)ccn1` has an inhibition of 78.9% (MTT; 5 µM).
With `C=C(COCc1ccc(F)cc1)[C@@H]1CC[C@@H](C)C[C@H]1OCc1ccc(F)cc1` the inhibition was 25% (MTT; 30 µM, 72 h).
The inhibition of `Cc1cc(NC(=O)C=Cc2ccccc2)cc(-c2ccnc(N3CCOCC3)c2)c1` is reported as 17.7% (MTT; 5 µM).
`C=CCOc1ccc2c(C)c(CC)c(=O)oc2c1C` has a viability of 99.7% (MTT; 31.25 µg/mL).
`COc1cc2c3c(n(CCCNC(C)C)c(=O)c2cc1OC)-c1nc2c(cc1C3=O)OCO2` gave an IC50 of 0.644 µM (MTS; 72 h).
`COc1ccc(CNC[C@@](C)(O)[C@@H]2CC[C@@H](C)C[C@H]2OCc2ccccc2)cc1` gave an inhibition of 45.7% (MTT; 10 µM, 72 h).
The IC50 of `O=C(NO)c1ccc(CNc2ccc(NC3=C(Cl)C(=O)c4cccnc4C3=O)cc2)cc1-c1ccccc1` is reported as 2.5 µM (MTT; 48 h).
The IC50 of `COc1cc([C@@H]2c3cc4c(cc3[C@@H](O[C@@H]3O[C@@H]5CO[C@@H](C)O[C@H]5[C@H](O)[C@H]3O)[C@H]3COC(=O)[C@H]23)OCO4)cc(OC)c1O` is reported as 43.2 µM (MTT; 48 h).
`O=C(C=Cc1ccc(F)cc1)Nc1cc(-c2ccnc(N3CCC(O)CC3)c2)ccn1` has an inhibition of 72.3% (MTT; 5 µM).
`Nc1ccccc1NC(=O)c1ccc(CNc2ccc(NC3=C(Cl)C(=O)c4ncccc4C3=O)cc2)cc1` gave an IC50 of 2.44 µM (MTT; 48 h).
`O=C(C=Cc1ccccc1)Nc1cc(-c2ccnc(N3CCOCC3)c2)ccn1` gave an IC50 of 0.0729 µM (MTT; 72 h).
The inhibition of `C[C@@H]1CC[C@@H]([C@](C)(O)CNCc2cccc(F)c2)[C@H](OCc2ccccc2)C1` is reported as 41.5% (MTT; 10 µM, 72 h).
The viability of `Cc1c(Cc2ccccc2)c(=O)oc2c(C)c(OCC(=O)NN=Cc3ccco3)ccc12` is reported as 15.3% (MTT; 31.25 µg/mL).
The inhibition of `COc1ccccc1CNC[C@@](C)(O)[C@@H]1CC[C@@H](C)C[C@H]1OCc1ccccc1` is reported as 87.6% (MTT; 30 µM, 72 h).
`O=C(O)c1ccccc1Nc1cccc(C(F)(F)F)c1` has a GI50 of over 30 µM (SRB; 48 h).
The inhibition of `C[C@@H]1CC[C@@H]([C@](C)(O)CNCc2ccccc2)[C@H](OCc2ccccc2)C1` is reported as 78.9% (MTT; 30 µM, 72 h).
`CCc1c(C)c2ccc(OCc3nnc(S)n3N)c(C)c2oc1=O` has a viability of 2.85% (MTT; 500 µg/mL).
The IC50 of `COc1cc2c3c(n(CCCn4ccnc4)c(=O)c2cc1OC)-c1nc2c(cc1C3=O)OCO2` is reported as 1.51 µM (MTS; 72 h).
The viability of `CCNC(=S)NNC(=O)COc1ccc2c(C)c(CC)c(=O)oc2c1C` is reported as 9.96% (MTT; 500 µg/mL).
With `C[C@@H]1CC[C@@H]([C@@](O)(CNCc2cccc3ccccc23)COCc2ccccc2)[C@H](OCc2ccccc2)C1` the inhibition was 91.2% (MTT; 30 µM, 72 h).
For `O=C(/C=C/c1cccc(F)c1)Nc1cc(-c2ccnc(N3CCC(O)CC3)c2)ccn1`, the inhibition was 75.8% (MTT; 5 µM).
The viability of `CC(=NNC(=O)COc1ccc2c(C)c(Cc3ccccc3)c(=O)oc2c1C)c1ccc(Br)cc1` is reported as 48.2% (MTT; 31.25 µg/mL).
`O=C(C=Cc1ccccc1)Nc1cccc(-c2ccnc(N3CCC(CO)CC3)c2)c1` gave an inhibition of 67.4% (MTT; 5 µM).
The inhibition of `COc1ccc(COC[C@@](O)(CNCc2ccc(F)cc2)[C@@H]2CC[C@@H](C)C[C@H]2OCc2ccc(OC)cc2)cc1` is reported as 99.2% (MTT; 30 µM, 72 h).
For `Cc1cc(NC(=O)C=Cc2ccccc2)cc(-c2ccnc(N3CCC(CO)CC3)c2)c1`, the inhibition was 59.8% (MTT; 5 µM).
`Cn1cc(-n2cnc3c(NCc4nc5cc(Cl)c(Cl)cc5[nH]4)nc(N4CCOCC4)nc32)cn1` has an EC50 of 0.0324 µM (5 days).
`CCc1c(C)c2ccc(OCC(=O)NN=Cc3ccc([N+](=O)[O-])cc3)cc2oc1=O` has a viability of 36.3% (MTT; 31.25 µg/mL).
For `C[C@@H]1CC[C@@H]([C@@](O)(CNCc2ccccc2)COCc2ccc(F)cc2)[C@H](OCc2ccc(F)cc2)C1`, the inhibition was 97.9% (MTT; 10 µM, 72 h).
With `O=[N+]([O-])c1ccc2c(c1)S(=O)(=O)C=C2` the IC50 was 1.3 µM (ATP luminescence; 72 h).
For `Cc1cc(NC(=O)C=Cc2ccccc2)cc(-c2ccnc(N3CCC(O)CC3)c2)c1`, the inhibition was 55% (MTT; 5 µM).
With `C=CC(=O)c1cccnc1Nc1cccc(C(F)(F)F)c1` the GI50 was 14.6 µM (SRB; 48 h).
